AF4-AF9 inh: MLL-AF4/AF9 protein interaction inhibition; P42568; AlphaScreen, biotin-AF4 peptide binding to FLAG-AF9; inhibition, % at 10 µM; 350,000 tested, 0.47% active; AID 651704;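 active = every replicate reaching a set inhibition limit, whatever the replicate mean, cut at about 25% in these data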;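 also: 0% = plate neutral control median and 100% = total signal loss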
dFosB act-1: enhances mouse delta FosB homodimer DNA binding; activation, % at 25 µM; 340,000 tested, 0.99% active; purified delta FosB, TAMRA-CDK5 oligo fluorescence polarization; percent of positive-control signal above neutral wells; P13346;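 active = mean activation above about 17%, with every replicate also reaching it, limit read from the data, passing the limit was not always enough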
RAD52 inh: RAD52 (human) annealing inhibition; inhibition, % at 18.7 µM; recombinant RAD52 DNA annealing, FRET fluorescence; P43351; 360,000 tested, 0.46% active;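 active = every replicate showing at least 50% inhibition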
Target sequence (P43351 whole entry, looked up): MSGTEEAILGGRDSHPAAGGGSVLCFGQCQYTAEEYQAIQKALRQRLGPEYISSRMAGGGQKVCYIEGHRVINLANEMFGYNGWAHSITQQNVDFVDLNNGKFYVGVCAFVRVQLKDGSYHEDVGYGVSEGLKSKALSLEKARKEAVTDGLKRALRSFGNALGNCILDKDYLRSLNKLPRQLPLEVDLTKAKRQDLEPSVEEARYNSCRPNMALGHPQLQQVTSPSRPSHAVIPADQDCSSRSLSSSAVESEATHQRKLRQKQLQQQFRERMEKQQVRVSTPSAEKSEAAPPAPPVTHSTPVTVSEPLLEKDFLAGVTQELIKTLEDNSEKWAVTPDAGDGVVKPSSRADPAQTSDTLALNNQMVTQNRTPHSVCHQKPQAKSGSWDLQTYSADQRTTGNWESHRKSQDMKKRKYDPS
S100A4 MyoIIA: blocks human S100A4 binding to myosin IIA peptide; P26447; 360,000 tested, 0.14% active; AID 652163; S100A4/TAMRA-MyoIIA peptide fluorescence polarization; inhibition, % at 10.7 µM;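 active = mean inhibition of at least 70% across replicates, with every replicate also reaching that level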
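Material: human S100A4 monomer with TAMRA-labelled myosin IIA peptide; buffer or medium: HEPES pH 7.2 with CaCl2, KCl, NaCl, DTT, Triton; compound dosing: one concentration per compound; schedule: 5 min incubation before reading; benchmarks: neutral control DMSO, positive control TFP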
RAD54 branch: RAD54 (human) branch migration inhibition | Q92698 | RAD54 Holliday junction branch migration, FAM/BHQ fluorescence | inhibition, % at 10.4 µM | 360,000 tested, 0.14% active;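 active = mean normalized replicate activity at least 40 and at least half of replicates scoring 40 or more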;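 also: 0% = median of neutral control wells and 100% = median of positive control wells; inhibitors cause a drop in the FAM fluorescence signal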
dFosB act-2: enhances mouse delta FosB homodimer binding to DNA | purified delta FosB, TAMRA-CDK5 oligo fluorescence polarization; normalised: neutral wells 0, positive control 100 | shares compounds with dFosB act-1 | 2,400 tested, under 10 active | activation, % at 24.9 µM;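 active = highest replicate activation at or above 34% and every replicate reaching that threshold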;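 also: higher polarization means more probe DNA bound by delta FosB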
* hit, by the source's call; ? = inconclusive; . = no result shown. Rows were chosen to be rich in hits. Some 1.5% of all compounds tested hit in one or more screens of this group.

SMILES	AF4-AF9 inh	dFosB act-1	RAD52 inh	S100A4 MyoIIA	RAD54 branch	dFosB act-2
CC(C)C(NC(=O)C1CCC(C(C)(C)C)CC1)C(=O)NCCc1ccc(S(N)(=O)=O)cc1 (stereo unspecified)	-10	5	-1	3	-4	.
Nc1nonc1-n1nnc(C(=O)N/N=C/c2ccc3c(c2)OCO3)c1-c1ccccc1	4	18*	-5	-2	-7	1
O=C(CCS(=O)(=O)Cc1ccccc1F)NCc1ccccc1Cl	0	18*	-6	-7	.	-2
C[C@H](CO)N1C[C@H](C)[C@H](CN(C)C(=O)Nc2ccc(C(F)(F)F)cc2)Oc2c(NC(=O)Nc3ccccc3)cccc2C1=O	0	.	2	17	-7	.
CCN1/C(=C\C=C2\C(=O)N(c3ccccc3)C(=S)N2C)Sc2ccccc21	0	28*	-6	-14	.	5
Nc1nc(Nc2ccccc2)nc2ccccc12	.	0	.	.	-1	.
COc1ccc(C(=O)NCCNc2nc3cc(C)c(C)cc3cc2C)cc1	1	25*	-11	-9	4	4
Cc1noc(C)c1NC(=O)NCC[C@@H]1CC[C@H](NC(=O)Cc2cccnc2)[C@H](CO)O1	0	.	3	-4	0	.
O=C(Nc1ccc(-c2nc3ccc(NC(=O)c4cccs4)cc3[nH]2)cc1)c1cccs1	.	47*	.	.	.	-1
C[C@@H]1CN([C@H](C)CO)C(=O)c2cc(NC(=O)C3CCCCC3)ccc2O[C@@H](C)CCCCO[C@H]1CN(C)C(=O)Cc1ccccc1	.	.	.	.	8	.
CCc1cc2cc3c(cc2nc1SCC(=O)Nc1c[nH]c(=O)[nH]c1=O)OCO3	2	70*	-20	0	-3	-6
CN(C)c1ccc(/C=C2\SC(=O)N(CC(O)Cn3c4ccccc4c4ccccc43)C2=O)cc1 (stereo unspecified)	.	-1	.	.	-1	.
C[C@@H]1CCCCO[C@H](CN(C)C(=O)CCC(F)(F)F)[C@@H](C)CN([C@@H](C)CO)C(=O)c2cc(N(C)C)ccc2O1	-2	.	1	4	-3	.
Cc1nc2c(sc(=S)n2Cc2ccco2)c(=O)n1CC(=O)Nc1ccccc1	-6	34*	-4	-2	-1	1
CN(C)CCCN(C(=O)c1ccc(S(=O)(=O)N(C)C2CCCCC2)cc1)c1nc2ccc(Br)cc2s1	0	22*	1	-1	-5	0
NC(=O)Cn1c(=O)n(C2CCCCC2)c(=O)c2c3c(sc21)CCCCC3	-4	44*	-7	-3	.	0
COc1cc2nc(N(CCN(C)C)C(=O)c3ccc4ccccc4c3)sc2cc1OC	.	0	.	.	12	.
CCN(CC)CCNC(CC(=O)Nc1ccc(Cl)cc1Cl)C(=O)O (stereo unspecified)	.	-3	.	.	-10	.
CSc1ccc(S(=O)(=O)NCC(=O)OCCOc2ccccc2)cc1[N+](=O)[O-]	-4	28*	-9	-1	.	0
Cc1ccc(-n2c(-c3ccc(Br)cc3)c[n+]3c2CCc2ccc4cccnc4c2-3)cc1	.	26*	.	.	88*	?
O=C(Nc1ccc(F)cc1)N1C[C@@H]2[C@H](c3ccccc31)[C@@H](CO)N2C(=O)c1ccccc1F	-4	.	-5	-5	-7	.
Cc1cccc(Nc2c3c(nc4ccccc24)CCC3)c1	.	-6	-4	1	11	.
CCOc1ccc(-c2nnc3ccc(SCC(=O)Nc4nc5ccc(C)cc5s4)nn23)cc1	-1	42*	2	-39	.	0
CC(C)(C)c1cc(C(=O)N/N=C/c2cc3c(cc2Br)OCO3)n[nH]1	0	27*	-6	-2	.	4
C[C@H](CO)N1C[C@H](C)[C@@H](CN(C)CC2CCOCC2)Oc2ncc(-c3cccc(F)c3)cc2C1=O	-1	.	.	.	.	.
O=C(C[C@H]1C[C@H]2c3cc(NC(=O)c4cccnc4)ccc3O[C@H]2[C@@H](CO)O1)NCC1CC1	-3	.	-2	1	-13	.
COc1ccc2c3c([nH]c2c1)[C@H](CO)N(C(=O)NC(C)C)CC31CCN(Cc2ccccc2)CC1	13	.	.	.	.	.
CC1=C(N2CCOCC2)CCC1=O	-1	-3	-2	85*	-5	.

Screening results (PubChem BioAssay)
